Assay [1] has as its target Glutathione S-transferase P (Homo sapiens) (UniProt P09211). The assay can be described thus: Binding affinity to GSTP1 in human NCI-H23 cells at 1 uM by mass spectrometry based pull down assay. The format is cell-based.
Assay [2] deals with Plakophilin-1 (Homo sapiens) (UniProt Q13835). As to the kind of experiment: Binding affinity to PKP1 in human NCI-H23 cells at 1 uM by mass spectrometry based pull down assay. The format is cell-based.
The target in assay [3] is Tyrosine-protein phosphatase non-receptor type 1 (Homo sapiens) (UniProt P18031). As to the kind of experiment: Binding affinity to PTPN1 in human NCI-H23 cells at 1 uM by mass spectrometry based pull down assay. The format is cell-based.
The target in assay [4] is Pyrroline-5-carboxylate reductase 2 (Homo sapiens) (UniProt Q96C36). The assay can be described thus: Binding affinity to PYCR2 in human NCI-H23 cells at 1 uM by mass spectrometry based pull down assay. The format is cell-based.
Assay [5] has as its target Sarcoplasmic/endoplasmic reticulum calcium ATPase 2 (Homo sapiens) (UniProt P16615). As to the kind of experiment: Binding affinity to ATP2A2 in human NCI-H23 cells at 1 uM by mass spectrometry based pull down assay. The class given is cell-based.
Assay [6] has as its target Eukaryotic translation initiation factor 2A (Homo sapiens) (UniProt Q9BY44). The assay can be described thus: Binding affinity to EIF2A in human NCI-H23 cells at 1 uM by mass spectrometry based pull down assay. The class given is cell-based.
The target of assay [7] is ADP-ribose glycohydrolase OARD1 (Homo sapiens) (UniProt Q9Y530). As to the kind of experiment: Binding affinity to OARD1 in human NCI-H358 cells at 1 uM by mass spectrometry based pull down assay. The class given is cell-based.
Chain of ADP-ribose glycohydrolase OARD1 (Homo sapiens) (Q9Y530 whole entry): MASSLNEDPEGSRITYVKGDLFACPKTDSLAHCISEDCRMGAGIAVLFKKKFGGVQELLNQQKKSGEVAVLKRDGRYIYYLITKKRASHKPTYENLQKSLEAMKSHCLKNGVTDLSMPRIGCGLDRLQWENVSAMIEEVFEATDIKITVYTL
The target in assay [8] is Arginine--tRNA ligase, cytoplasmic (Homo sapiens) (UniProt P54136). The assay can be described thus: Binding affinity to RARS in human NCI-H358 cells at 1 uM by mass spectrometry based pull down assay. The format is cell-based.
Chain of Arginine--tRNA ligase, cytoplasmic (Homo sapiens) (P54136 whole entry): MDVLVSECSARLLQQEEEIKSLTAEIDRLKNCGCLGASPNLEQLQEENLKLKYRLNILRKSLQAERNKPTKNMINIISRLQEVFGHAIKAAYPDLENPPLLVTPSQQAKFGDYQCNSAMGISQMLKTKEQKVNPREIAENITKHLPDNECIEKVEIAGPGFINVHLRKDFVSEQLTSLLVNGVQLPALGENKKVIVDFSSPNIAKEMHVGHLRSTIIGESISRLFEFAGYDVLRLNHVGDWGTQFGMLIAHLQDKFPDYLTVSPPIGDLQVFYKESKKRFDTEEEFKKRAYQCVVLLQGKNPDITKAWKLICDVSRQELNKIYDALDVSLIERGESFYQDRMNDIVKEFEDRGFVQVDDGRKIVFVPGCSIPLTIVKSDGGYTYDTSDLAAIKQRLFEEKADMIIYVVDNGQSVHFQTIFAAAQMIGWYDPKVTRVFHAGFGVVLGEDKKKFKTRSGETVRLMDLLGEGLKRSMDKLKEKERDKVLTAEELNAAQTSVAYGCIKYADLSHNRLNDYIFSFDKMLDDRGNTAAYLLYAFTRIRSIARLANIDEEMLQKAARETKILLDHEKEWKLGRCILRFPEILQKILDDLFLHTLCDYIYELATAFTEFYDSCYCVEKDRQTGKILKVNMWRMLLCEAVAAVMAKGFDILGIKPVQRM
Assay [9] deals with RuvB-like 2 (Homo sapiens) (UniProt Q9Y230). The assay can be described thus: Binding affinity to RUVBL2 in human NCI-H358 cells at 1 uM by mass spectrometry based pull down assay. The class given is cell-based.
Chain of RuvB-like 2 (Homo sapiens) (Q9Y230 whole entry): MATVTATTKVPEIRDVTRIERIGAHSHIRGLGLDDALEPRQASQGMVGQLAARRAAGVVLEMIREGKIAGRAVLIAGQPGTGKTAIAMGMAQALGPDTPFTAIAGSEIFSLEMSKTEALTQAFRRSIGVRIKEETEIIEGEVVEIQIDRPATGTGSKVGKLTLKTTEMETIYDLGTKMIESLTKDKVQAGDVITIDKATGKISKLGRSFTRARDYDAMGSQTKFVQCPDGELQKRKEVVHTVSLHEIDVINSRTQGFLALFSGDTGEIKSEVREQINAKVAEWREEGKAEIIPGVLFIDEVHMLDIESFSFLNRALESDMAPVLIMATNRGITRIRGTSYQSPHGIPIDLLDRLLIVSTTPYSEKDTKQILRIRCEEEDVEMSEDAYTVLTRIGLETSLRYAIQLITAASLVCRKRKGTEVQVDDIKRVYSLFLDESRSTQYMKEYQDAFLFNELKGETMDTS
Assay [10] deals with Monofunctional C1-tetrahydrofolate synthase, mitochondrial (Homo sapiens) (UniProt Q6UB35). As to the kind of experiment: Binding affinity to MTHFD1L in human NCI-H358 cells at 1 uM by mass spectrometry based pull down assay. The class given is cell-based.
For assay [11], the target named is T-complex protein 1 subunit theta (Homo sapiens) (UniProt P50990). As to the kind of experiment: Binding affinity to CCT8 in human NCI-H358 cells at 1 uM by mass spectrometry based pull down assay. The class given is cell-based.
In assay [12] the target is Calponin-2 (Homo sapiens) (UniProt Q99439). As to the kind of experiment: Binding affinity to CNN2 in human NCI-H358 cells at 1 uM by mass spectrometry based pull down assay. The format is cell-based.
The target of assay [13] is Very-long-chain 3-oxoacyl-CoA reductase (Homo sapiens) (UniProt Q53GQ0). The assay can be described thus: Binding affinity to HSD17B12 in human NCI-H358 cells at 1 uM by mass spectrometry based pull down assay. The format is cell-based.
For assay [14], the target named is 80S Ribosome (Homo sapiens) (UniProt P08865+P42677+P62753+P15880+P23396+P61247+P62701+P22090+P46782+P62081+P62241+P46781+P46783+P62280+P25398+P62277+P62263+P62841+P62244+P62249+P08708+P62269+P39019+P60866+P63220+P62266+P62847+P62851+P62854+P62979+P62857+P62273+P62861+P39023+P36578+P46777+Q02878+P18124+P62424+P62917+P32969+P27635+P62906+P62913+P30050+P26373+P40429+P50914+P61313+P18621+Q07020+Q02543+P84098+P46778+P35268+P62829+P62750+P83731+P61254+P61353+P46776+P46779+P47914+P62888+P62899+P62910+P49207+P42766+P18077+Q9Y3U8+P83881+P61927+P61513+P63173+P62891+P62945+P05388+P05386). The assay can be described thus: Binding affinity to RPL10A in human NCI-H358 cells at 1 uM by mass spectrometry based pull down assay. The format is cell-based.

Assay [15] deals with Proteasome adapter and scaffold protein ECM29 (Homo sapiens) (UniProt Q5VYK3). The assay can be described thus: Binding affinity to KIAA0368 in human NCI-H358 cells at 1 uM by mass spectrometry based pull down assay. The class given is cell-based.
Assay [16] deals with DNA replication licensing factor MCM4 (Homo sapiens) (UniProt P33991). The assay can be described thus: Binding affinity to MCM4 in human NCI-H358 cells at 1 uM by mass spectrometry based pull down assay. The class given is cell-based.
Chain of DNA replication licensing factor MCM4 (Homo sapiens) (P33991 whole entry): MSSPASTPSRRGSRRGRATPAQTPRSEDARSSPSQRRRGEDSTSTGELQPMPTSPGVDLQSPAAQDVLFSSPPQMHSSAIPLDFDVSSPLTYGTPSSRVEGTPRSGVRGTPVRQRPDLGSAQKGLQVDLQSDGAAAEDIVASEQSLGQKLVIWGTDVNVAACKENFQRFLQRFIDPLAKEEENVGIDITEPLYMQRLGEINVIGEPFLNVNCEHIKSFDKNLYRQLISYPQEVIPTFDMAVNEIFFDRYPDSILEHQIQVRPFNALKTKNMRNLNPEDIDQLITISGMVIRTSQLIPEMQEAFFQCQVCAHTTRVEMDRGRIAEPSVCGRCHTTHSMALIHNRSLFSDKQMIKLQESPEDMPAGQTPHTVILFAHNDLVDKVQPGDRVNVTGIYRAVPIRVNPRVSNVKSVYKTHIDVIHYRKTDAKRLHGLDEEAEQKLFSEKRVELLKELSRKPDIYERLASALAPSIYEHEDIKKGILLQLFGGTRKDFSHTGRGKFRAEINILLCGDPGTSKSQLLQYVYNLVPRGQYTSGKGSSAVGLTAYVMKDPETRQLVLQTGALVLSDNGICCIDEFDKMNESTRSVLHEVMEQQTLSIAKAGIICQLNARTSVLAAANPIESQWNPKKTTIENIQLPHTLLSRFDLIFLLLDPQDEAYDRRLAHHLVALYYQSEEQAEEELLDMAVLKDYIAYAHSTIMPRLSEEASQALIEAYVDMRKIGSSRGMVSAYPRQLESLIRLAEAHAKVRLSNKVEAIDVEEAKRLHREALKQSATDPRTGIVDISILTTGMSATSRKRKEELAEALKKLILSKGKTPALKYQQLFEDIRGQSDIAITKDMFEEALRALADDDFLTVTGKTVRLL
For assay [17], the target named is ATP-dependent RNA helicase DHX15 (Homo sapiens) (UniProt O43143). The assay can be described thus: Binding affinity to DHX15 in human NCI-H358 cells at 1 uM by mass spectrometry based pull down assay. The class given is cell-based.
Chain of ATP-dependent RNA helicase DHX15 (Homo sapiens) (O43143 whole entry): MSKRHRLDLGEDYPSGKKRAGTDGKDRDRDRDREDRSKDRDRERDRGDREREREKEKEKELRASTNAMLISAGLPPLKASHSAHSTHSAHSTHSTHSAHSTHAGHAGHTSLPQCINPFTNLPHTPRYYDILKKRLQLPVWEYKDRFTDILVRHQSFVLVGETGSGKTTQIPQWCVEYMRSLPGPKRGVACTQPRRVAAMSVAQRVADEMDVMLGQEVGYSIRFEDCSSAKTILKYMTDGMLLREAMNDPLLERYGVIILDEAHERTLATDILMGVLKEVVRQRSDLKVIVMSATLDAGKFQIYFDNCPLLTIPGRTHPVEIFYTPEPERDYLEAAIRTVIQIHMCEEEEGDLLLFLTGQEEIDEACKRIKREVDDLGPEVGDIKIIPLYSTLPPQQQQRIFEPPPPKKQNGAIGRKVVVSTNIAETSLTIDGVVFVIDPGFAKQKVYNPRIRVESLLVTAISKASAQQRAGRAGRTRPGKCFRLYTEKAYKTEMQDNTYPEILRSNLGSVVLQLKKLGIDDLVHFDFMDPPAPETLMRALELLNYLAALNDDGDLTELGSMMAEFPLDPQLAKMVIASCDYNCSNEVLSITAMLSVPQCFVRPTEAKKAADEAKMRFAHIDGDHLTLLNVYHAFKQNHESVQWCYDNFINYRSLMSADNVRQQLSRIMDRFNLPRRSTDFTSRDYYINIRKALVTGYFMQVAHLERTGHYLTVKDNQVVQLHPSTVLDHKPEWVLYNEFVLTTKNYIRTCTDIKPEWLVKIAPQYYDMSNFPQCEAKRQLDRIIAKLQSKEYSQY
The target of assay [18] is Polymeric immunoglobulin receptor (Homo sapiens) (UniProt P01833). The assay can be described thus: Binding affinity to PIGR in human NCI-H358 cells at 1 uM by mass spectrometry based pull down assay. The class given is cell-based.
A further assay has as its target Nucleolin (Homo sapiens) (UniProt P19338). As to the kind of experiment: Binding affinity to NCL in human NCI-H358 cells at 1 uM by mass spectrometry based pull down assay. The format is cell-based.
Assay [19] deals with TGF-beta receptor type-2 (Homo sapiens) (UniProt P37173). As to the kind of experiment: Inhibition of human TGFBR2 (218 to 567 residues) expressed in bacterial expression system assessed as enzyme activity at 1 uM by KINOMEScan assay relative to control. Also noted: scale not given: the % may be the effect or the level left. The procedure, abridged: (§1)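 In vitro ATP-site competition binding assay across a panel of 456 kinases, with compound tested at 1 and 10 μM.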

The target of assay [20] is Platelet-derived growth factor receptor alpha (Homo sapiens) (UniProt P16234). As to the kind of experiment: Inhibition of human PDGFRA (575 to 1002 residues) expressed in mammalian expression system assessed as enzyme activity at 1 uM by KINOMEScan assay relative to control. Also noted: scale not given: the % may be the effect or the level left. The method, boiled down: as §1

Assay [21] has as its target Serine/threonine-protein kinase TBK1 (Homo sapiens) (UniProt Q9UHD2). As to the kind of experiment: Inhibition of TBK1 in human SKCO1 cells at 1 uM after 4 hrs using biotin labeled DIKPGNIMR probe by mass-spectrometric analysis relative to control. The class given is cell-based.
Assay [22] concerns the target Mitogen-activated protein kinase kinase kinase 21 (Homo sapiens) (UniProt Q5TCX8). As to the kind of experiment: Inhibition of MLK4 in human SKCO1 cells at 1 uM after 4 hrs using biotin labeled DLKSSNILLLEK probe by mass-spectrometric analysis relative to control. The class given is cell-based.
Assay [23] deals with Protein kinase C iota (Homo sapiens) (UniProt P41743). As to the kind of experiment: Inhibition of PKCi in human SKCO1 cells at 1 uM after 4 hrs using biotin labeled DLKLDNVLLDSEGHIK probe by mass-spectrometric analysis relative to control.

Usually inhibition stands for the relative decrease from the control value, in per cent.

Active and inactive are the calls of the source. The rule behind the calls is not given here.

Chain of Mitogen-activated protein kinase kinase kinase 21 (Homo sapiens) (Q5TCX8 whole entry): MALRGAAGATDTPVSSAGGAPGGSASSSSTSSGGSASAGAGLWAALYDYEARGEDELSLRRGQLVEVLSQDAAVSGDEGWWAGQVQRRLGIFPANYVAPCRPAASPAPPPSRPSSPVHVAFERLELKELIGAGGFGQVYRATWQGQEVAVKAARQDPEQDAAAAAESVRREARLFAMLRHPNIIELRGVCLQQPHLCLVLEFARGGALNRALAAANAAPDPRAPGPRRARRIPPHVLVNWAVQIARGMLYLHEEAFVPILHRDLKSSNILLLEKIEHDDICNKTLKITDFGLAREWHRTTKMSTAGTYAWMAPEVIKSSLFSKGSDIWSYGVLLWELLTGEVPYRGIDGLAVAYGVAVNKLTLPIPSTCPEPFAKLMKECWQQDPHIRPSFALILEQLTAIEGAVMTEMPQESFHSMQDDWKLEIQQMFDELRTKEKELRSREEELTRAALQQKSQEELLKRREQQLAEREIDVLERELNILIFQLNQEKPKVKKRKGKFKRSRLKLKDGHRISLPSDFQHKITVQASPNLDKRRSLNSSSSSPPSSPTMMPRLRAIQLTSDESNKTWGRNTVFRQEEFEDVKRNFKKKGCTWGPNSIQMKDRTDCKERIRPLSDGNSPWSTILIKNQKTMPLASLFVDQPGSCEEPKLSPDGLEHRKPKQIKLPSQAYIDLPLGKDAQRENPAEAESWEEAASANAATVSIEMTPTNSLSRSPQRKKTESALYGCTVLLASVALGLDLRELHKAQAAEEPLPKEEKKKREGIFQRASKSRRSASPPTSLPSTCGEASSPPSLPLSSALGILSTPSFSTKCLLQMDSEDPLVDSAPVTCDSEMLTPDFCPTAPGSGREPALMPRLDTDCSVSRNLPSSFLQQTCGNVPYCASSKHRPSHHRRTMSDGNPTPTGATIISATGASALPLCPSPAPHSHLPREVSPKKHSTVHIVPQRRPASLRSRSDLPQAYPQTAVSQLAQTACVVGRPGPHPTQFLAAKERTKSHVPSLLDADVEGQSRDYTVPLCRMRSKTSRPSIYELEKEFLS
Chain of Serine/threonine-protein kinase TBK1 (Homo sapiens) (Q9UHD2 whole entry): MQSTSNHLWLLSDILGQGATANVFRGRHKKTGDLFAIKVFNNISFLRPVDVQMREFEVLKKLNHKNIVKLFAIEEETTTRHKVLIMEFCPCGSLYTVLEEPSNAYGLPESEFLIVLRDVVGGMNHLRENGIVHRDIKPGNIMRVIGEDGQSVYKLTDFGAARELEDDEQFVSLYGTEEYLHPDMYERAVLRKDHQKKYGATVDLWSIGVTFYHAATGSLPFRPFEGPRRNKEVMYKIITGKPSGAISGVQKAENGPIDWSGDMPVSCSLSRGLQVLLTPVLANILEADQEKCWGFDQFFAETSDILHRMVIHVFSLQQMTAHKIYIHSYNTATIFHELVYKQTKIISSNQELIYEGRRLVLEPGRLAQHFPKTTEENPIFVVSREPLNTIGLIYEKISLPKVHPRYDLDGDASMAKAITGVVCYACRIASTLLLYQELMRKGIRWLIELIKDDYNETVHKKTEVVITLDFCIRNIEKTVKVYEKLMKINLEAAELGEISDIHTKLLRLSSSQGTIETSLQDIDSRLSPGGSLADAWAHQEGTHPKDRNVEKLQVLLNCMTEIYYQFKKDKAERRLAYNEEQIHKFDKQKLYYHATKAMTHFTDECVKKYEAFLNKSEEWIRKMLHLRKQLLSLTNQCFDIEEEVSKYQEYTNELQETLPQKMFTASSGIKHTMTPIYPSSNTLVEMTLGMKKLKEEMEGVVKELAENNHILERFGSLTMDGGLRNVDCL
Chain of Glutathione S-transferase P (Homo sapiens) (P09211 2-210 limits assumed): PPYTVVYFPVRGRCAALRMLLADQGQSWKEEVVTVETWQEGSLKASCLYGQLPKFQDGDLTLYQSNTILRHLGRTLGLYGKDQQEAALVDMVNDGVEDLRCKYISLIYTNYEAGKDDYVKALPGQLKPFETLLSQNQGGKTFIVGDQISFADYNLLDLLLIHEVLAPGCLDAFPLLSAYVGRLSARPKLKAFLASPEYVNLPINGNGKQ

Turning to `C=CC(=O)Nc1ccccc1Nc1nc(Nc2ccc(N3CCN(CCOCCOCCOCCNC(=O)CCCC[C@@H]4SC[C@@H]5NC(=O)N[C@@H]54)CC3)cc2)ncc1Cl`, the outcome in assay [1], in assay [2], in assay [3], in assay [4], in [5] and in assay [6] was Active. Besides, the result in assay [7], in assay [8], in [9], in [10], in assay [11] and in assay [12] was Active. For the same molecule, the result in assay [13], in assay [14], in [15], in assay [16], in assay [17] and in [18] was Active. The result at Nucleolin (Homo sapiens) was Active.

In the case of `COc1cc(O)c2c(c1)/C=C/C[C@H](O)[C@H](O)C(=O)/C=C\C[C@H](C)OC2=O`, the Activity in assay [19] amounted to 3.8%; in [20], 44%.

In the case of `C=CC(=O)Nc1ccccc1Nc1nc(Nc2ccc(N3CCN(C)CC3)cc2)ncc1Cl`, the inhibition in assay [21] was 59.3%; in assay [22] it was -1.1%; in assay [23], -5.7%.
